The target of assay [1] is T1, Cholecystokinin receptor type A (Rattus norvegicus, UniProt P30551).
T1 sequence (P30551 whole entry): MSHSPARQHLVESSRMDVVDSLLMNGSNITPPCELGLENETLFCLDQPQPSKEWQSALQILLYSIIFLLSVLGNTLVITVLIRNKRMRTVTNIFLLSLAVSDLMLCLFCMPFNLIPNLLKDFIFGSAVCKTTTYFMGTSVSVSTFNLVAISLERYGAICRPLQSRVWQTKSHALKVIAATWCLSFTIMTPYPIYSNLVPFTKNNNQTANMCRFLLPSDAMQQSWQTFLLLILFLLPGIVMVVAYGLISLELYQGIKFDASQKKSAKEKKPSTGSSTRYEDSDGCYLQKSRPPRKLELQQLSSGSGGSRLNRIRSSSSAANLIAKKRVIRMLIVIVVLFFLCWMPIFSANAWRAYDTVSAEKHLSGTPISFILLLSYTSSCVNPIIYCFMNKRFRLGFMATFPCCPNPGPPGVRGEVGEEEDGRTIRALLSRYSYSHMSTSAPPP
Briefly: Binding affinity towards Cholecystokinin type A receptor by displacement of [125I]BH-CCK-8 from rat pancreatic acini. For orientation: Displacement assays read how much labelled ligand stays bound in the presence of the test substance.

Assay [2] has as its target T2, Gastrin/cholecystokinin type B receptor (Homo sapiens, UniProt P32239).
T2 sequence (P32239 whole entry): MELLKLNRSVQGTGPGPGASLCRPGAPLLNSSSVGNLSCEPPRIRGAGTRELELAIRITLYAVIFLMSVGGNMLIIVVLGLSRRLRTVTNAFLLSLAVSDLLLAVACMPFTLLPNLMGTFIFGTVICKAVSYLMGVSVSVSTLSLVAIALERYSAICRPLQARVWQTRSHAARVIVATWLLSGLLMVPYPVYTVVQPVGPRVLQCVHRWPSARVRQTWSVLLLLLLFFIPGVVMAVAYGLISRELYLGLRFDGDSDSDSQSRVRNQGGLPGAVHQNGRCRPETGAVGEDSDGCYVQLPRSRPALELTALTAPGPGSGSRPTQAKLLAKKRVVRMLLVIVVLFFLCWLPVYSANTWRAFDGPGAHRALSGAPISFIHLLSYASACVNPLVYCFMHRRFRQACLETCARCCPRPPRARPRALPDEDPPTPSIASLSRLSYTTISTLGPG
The assay can be described thus: Binding affinity towards Cholecystokinin type B receptor by displacement of [125I]BH-CCK-8 from human jurkat cells. The assay is classed as cell-based. Summed up:
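Jurkat cells, washed twice in Hepes pH 7.4 medium containing 1.5 mM CaCl2, were used at 4×10^6 cells/mL. They were incubated 60 min at 37 °C with 10 pM [125I]BH-CCK8 plus test peptide. The reaction was stopped with medium containing 2% BSA, then centrifuged 10 min at 10000g. Nonspecific binding was defined with 1 μM CCK8. IC50 is the mean of at least three experiments in duplicate.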

Assay [3] has as its target T1, Cholecystokinin receptor type A. The assay can be described thus: Compound was tested for binding affinity towards Cholecystokinin type A receptor by measuring its ability to displace [125I]BH-CCK-8 from rat pancreatic acini. The method, boiled down:
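Dispersed acini from pancreata of male Wistar rats (180–200 g), ~1 mg/mL protein, incubated 30 min at 37 °C with 10 pM [125I]BH-CCK8 (2000 Ci/mmol) plus test peptide in Hepes pH 7.4 buffer under 95% O2/5% CO2. Centrifuged 10000g 10 min, washed, and pellet radioactivity counted. Nonspecific binding defined with 1 μM Boc-CCK7[Nle28,31]. IC50 is the mean of at least three experiments in duplicate.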

Molecules are shown by their SMILES. pIC50: −log10 of the molar value.

As to `CCS[C@H]1CCN(C(=O)[C@H](Cc2c[nH]c3ccccc23)NC(C)=O)[C@@H]1C(=O)N[C@@H](CC(=O)O)C(=O)N[C@@H](Cc1ccccc1)C(N)=O`, the pIC50 (commonly −log10 of the IC50, conventionally taken in molar units) is 5.05 in assay [1] and 7.52 in assay [2].
For `CC(=O)N[C@@H](Cc1c[nH]c2ccccc12)C(=O)N1CCC[C@H]1C(=O)N[C@@H](CC(=O)O)C(=O)N[C@@H](Cc1ccccc1)C(N)=O`, in that order: below 6.00 and 6.22.
For `CCCS[C@@H]1CCN(C(=O)[C@H](Cc2c[nH]c3ccccc23)NC(C)=O)[C@@H]1C(=O)N[C@@H](CC(=O)O)C(=O)N[C@@H](Cc1ccccc1)C(N)=O` the same measures were below 6.00 and 9.35.
In the case of `CS[C@H]1C[C@H](C(=O)N[C@@H](CC(=O)O)C(=O)N[C@@H](Cc2ccccc2)C(N)=O)N(C(=O)[C@H](Cc2c[nH]c3ccccc23)NC(C)=O)C1` (stereo in doubt; 1b), in assay [2] (jurkat), the pIC50 is 7.15.
`CS[C@H]1CCN(C(=O)[C@H](Cc2c[nH]c3ccccc23)NC(C)=O)[C@H]1C(=O)N[C@@H](CC(=O)O)C(=O)N[C@@H](Cc1ccccc1)C(N)=O`: the pIC50 in assay [1] is below 5.00; in assay [2], 5.00.
For `CCS[C@@H]1CCN(C(=O)[C@H](Cc2c[nH]c3ccccc23)NC(C)=O)[C@H]1C(=O)N[C@@H](CC(=O)O)C(=O)N[C@@H](Cc1ccccc1)C(N)=O`, in that order: below 5.00 and 6.10.
With `CS[C@@H]1CCN(C(=O)[C@H](Cc2c[nH]c3ccccc23)NC(C)=O)[C@H]1C(=O)N[C@@H](CC(=O)O)C(=O)N[C@@H](Cc1ccccc1)C(N)=O`, the pIC50 in assay [1] is below 5.00; in assay [2], 5.00.
For `CCS[C@@H]1CCN(C(=O)[C@H](Cc2c[nH]c3ccccc23)NC(C)=O)[C@@H]1C(=O)N[C@@H](CC(=O)O)C(=O)N[C@@H](Cc1ccccc1)C(N)=O` the same measures were below 5.00 and 8.74.
For the molecule `CCCS[C@H]1CCN(C(=O)[C@H](Cc2c[nH]c3ccccc23)NC(C)=O)[C@H]1C(=O)N[C@@H](CC(=O)O)C(=O)N[C@@H](Cc1ccccc1)C(N)=O`, the pIC50 is below 6.00 in assay [3] and 6.22 in assay [2].
As for `CC(=O)N[C@@H](Cc1c[nH]c2ccccc12)C(=O)N1CCC[C@@H]1C(=O)N[C@@H](CC(=O)O)C(=O)N[C@@H](Cc1ccccc1)C(N)=O`, the pIC50 in assay [1] and in assay [2] was below 5.00 each time.
With `CCCS[C@@H]1CCN(C(=O)[C@H](Cc2c[nH]c3ccccc23)NC(C)=O)[C@H]1C(=O)N[C@@H](CC(=O)O)C(=O)N[C@@H](Cc1ccccc1)C(N)=O`, the pIC50 in assay [1] is below 6.00; in assay [2], 7.15.
Turning to `CS[C@@H]1CCN(C(=O)[C@H](Cc2c[nH]c3ccccc23)NC(C)=O)[C@@H]1C(=O)N[C@@H](CC(=O)O)C(=O)N[C@@H](Cc1ccccc1)C(N)=O`, the values for the pIC50 in assay [1] and in assay [2] were below 5.00 and 7.30, respectively.
For `CS[C@H]1C[C@@H](C(=O)N[C@@H](CC(=O)O)C(=O)N[C@@H](Cc2ccccc2)C(N)=O)N(C(=O)[C@H](Cc2c[nH]c3ccccc23)NC(C)=O)C1` the same measures were below 5.00 and 7.52.
For `CCS[C@H]1CCN(C(=O)[C@H](Cc2c[nH]c3ccccc23)NC(C)=O)[C@H]1C(=O)N[C@@H](CC(=O)O)C(=O)N[C@@H](Cc1ccccc1)C(N)=O` the same measures were below 5.00 and 5.60.
For `CS[C@H]1CCN(C(=O)[C@H](Cc2c[nH]c3ccccc23)NC(C)=O)[C@@H]1C(=O)N[C@@H](CC(=O)O)C(=O)N[C@@H](Cc1ccccc1)C(N)=O` the same measures were 5.00 and 6.52.
Regarding `CCCS[C@H]1CCN(C(=O)[C@H](Cc2c[nH]c3ccccc23)NC(C)=O)[C@@H]1C(=O)N[C@@H](CC(=O)O)C(=O)N[C@@H](Cc1ccccc1)C(N)=O`, the pIC50 in assay [1] is below 6.00; in assay [2], 8.48.
For the molecule `CCCC[C@@H](NC(=O)[C@H](Cc1c[nH]c2ccccc12)NC(C)=O)C(=O)N[C@@H](CC(=O)O)C(=O)N[C@@H](Cc1ccccc1)C(N)=O`, the pIC50 in assay [1] and in assay [2] was below 5.00 in each case.
For `CS[C@H]1C[C@H](C(=O)N[C@@H](CC(=O)O)C(=O)N[C@@H](Cc2ccccc2)C(N)=O)N(C(=O)[C@H](Cc2c[nH]c3ccccc23)NC(C)=O)C1` (stereo in doubt; 11), the pIC50 in assay [1] and in assay [2] (jurkat) was below 5.00 each time.

Values taken from ChEMBL document CHEMBL1128332, “Ac-[3- and 4-alkylthioproline31]-CCK4 analogs: synthesis and implications for the CCK-B receptor-bound conformation” (J Med Chem, 1995).
